High-throughput results: PubChem BioAssay, several laboratories
MEKK2 mut-MEK5 – MEK5 binding signal on mutant MEKK2 PB1, primary screen, biochemical, multiplex bead flow cytometry, Alexa488-MEK5; Alexa488-MEK5 binding to MEKK2 mutant; percent response, % at 10 µM; hit rate 0.35% among 290,000; in the data active = percent response above about 24%, passing the limit was not always enough
UBC13 polyUb – UBC13 polyubiquitin chain formation inhibitors, primary screen, biochemical, TR-FRET, uHTS | inhibition, % at 20 µM | hit rate 0.47% among 330,000; in the data active = inhibition above about 45%, passing the limit was not always enough
Apaf-1 inh – inhibitors of human Apaf-1 apoptosome, primary screen, biochemical, DEVD-Rh110 fluorescence, uHTS; Apoptotic protease-activating factor 1 (Homo sapiens), O14727; reconstituted apoptosome caspase-3 activity; inhibition, % at 20 µM; hit rate 0.71% among 330,000; AID 489030, 2010; active = inhibition of at least 40% at 20 µM;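 note: plate controls were DMSO wells for no effect and DEVD-CHO caspase inhibitor wells for full effect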
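Material: reconstituted apoptosome with Apaf-1, cytochrome c, caspase-9, procaspase-3, dATP. Technique: Rh110 fluorescence intensity. Buffer or medium: pH 7.5 Hepes buffer with CHAPS, BSA, DTT. Times: 30 min plus 50 min, RT.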
MEKK2 WT-MEK5 – modulators of MEK5 binding to wildtype MEKK2, primary screen, biochemical, multiplex bead flow cytometry, Alexa488-MEK5. Mitogen-activated protein kinase kinase kinase 2 (Homo sapiens), Q9Y2U5. Alexa488-MEK5 binding to MEKK2 WT; actives lie on both sides. binding response (% of control), % at 10 µM. hit rate 1.1% among 290,000. AID 1531, 2009; in the data active = binding response below about 67% or above about 130%
MEKK3 PB1 HTS – modulators of MEKK3-MEK5 PB1 binding, primary screen, biochemical, wildtype MEKK3, multiplex bead flow cytometry, Alexa488-MEK5 | AID 1529, 2009 | Mitogen-activated protein kinase kinase kinase 3 (Homo sapiens), Q99759 | bead-based flow cytometry, Alexa488-MEK5 binding to MEKK3; actives lie on both sides; 0 = blocked by unlabeled MEK5, 100 = vehicle | hit rate 1.4% among 290,000 | binding response (% of control), % at 10 µM;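 active = binding response more than 3 SD above or below the average of its plate-row segment, actives on both sides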;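 note: Alexa488 bead fluorescence after subtracting the streptavidin-only scavenger bead signal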
Target sequence (Q99759 whole entry, looked up): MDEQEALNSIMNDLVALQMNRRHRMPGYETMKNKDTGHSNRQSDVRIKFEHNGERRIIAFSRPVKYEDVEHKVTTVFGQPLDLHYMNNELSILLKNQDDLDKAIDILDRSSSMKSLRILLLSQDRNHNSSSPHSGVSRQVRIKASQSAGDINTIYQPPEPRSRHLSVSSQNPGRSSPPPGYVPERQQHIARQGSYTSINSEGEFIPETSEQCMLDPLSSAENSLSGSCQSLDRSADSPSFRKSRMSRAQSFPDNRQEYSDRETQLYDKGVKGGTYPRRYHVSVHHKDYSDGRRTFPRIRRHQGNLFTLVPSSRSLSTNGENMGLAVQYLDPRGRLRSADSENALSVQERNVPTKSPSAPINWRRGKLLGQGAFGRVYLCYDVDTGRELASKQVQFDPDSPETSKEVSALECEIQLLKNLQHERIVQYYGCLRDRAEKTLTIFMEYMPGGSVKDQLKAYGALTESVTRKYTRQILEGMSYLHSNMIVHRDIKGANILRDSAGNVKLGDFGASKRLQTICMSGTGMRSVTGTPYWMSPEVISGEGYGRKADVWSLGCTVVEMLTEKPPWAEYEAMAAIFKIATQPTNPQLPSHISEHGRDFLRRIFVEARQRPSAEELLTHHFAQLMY
* marks the source's active call; other numbers are inactive results; [ ] = another dose, or the depositor's remark. Compounds with a hit are over-represented: about 2.9% of the library has one in this group of screens.

`COc1ccc2sc(/C=C/c3ccccc3O)[n+](C)c2c1` gave MEKK2 mut-MEK5 19, MEKK2 WT-MEK5 4.0* and MEKK3 PB1 HTS 94.
`O=C(CSc1ccc2ccccc2c1)Nc1ccc(S(=O)(=O)Nc2nccs2)cc1` gave MEKK2 mut-MEK5 -2, UBC13 polyUb -8, Apaf-1 inh 4, MEKK2 WT-MEK5 91 and MEKK3 PB1 HTS 102.
For CCOC(=O)C1(C)NC(c2ccco2)C2C(=O)N(CC)C(=O)C21 (stereo not given) the results were MEKK2 mut-MEK5 -3, UBC13 polyUb -7, Apaf-1 inh -2, MEKK2 WT-MEK5 96 and MEKK3 PB1 HTS 96.
For OC(c1cc(-c2ccc(Cl)cc2)nc2ccccc12)C1CCCCN1 (stereo not given) the results were MEKK2 mut-MEK5 59*, MEKK2 WT-MEK5 155* and MEKK3 PB1 HTS 115.
For CC(=O)c1ccc(NC(=S)Nc2cccc3cnccc23)cc1 the results were MEKK2 mut-MEK5 -4, UBC13 polyUb -58, Apaf-1 inh 96*, MEKK2 WT-MEK5 101 and MEKK3 PB1 HTS 105.
For Cc1ccc(C)c(S(=O)(=O)N2CCN(C(=O)c3ccnn3C)CC2)c1 the results were MEKK2 mut-MEK5 9, UBC13 polyUb -5, Apaf-1 inh 12, MEKK2 WT-MEK5 104 and MEKK3 PB1 HTS 103.
Screening O=C(Cn1c(=O)c2cccn2c2ccc(F)cc21)NCCCN1CCN(c2ccccc2F)CC1 returned MEKK2 mut-MEK5 27*, UBC13 polyUb 5, Apaf-1 inh 14, MEKK2 WT-MEK5 156* and MEKK3 PB1 HTS 108.
CN(C)c1ccc(/C=C/c2ccc3ccccc3[n+]2C)cc1 was read as MEKK2 mut-MEK5 27, UBC13 polyUb inactive, Apaf-1 inh 18, MEKK2 WT-MEK5 2.0* and MEKK3 PB1 HTS 97.
Screening C#CCOCCOCCOCCNc1nc(N2CCN(C(=O)CCCCCCCCCCNC(=O)[C@H](CCCCN)n3cc(CCO)nn3)CC2)nc(N2CCN(C(=O)CCCCCCCCCCNC(=O)[C@H](CCCN=C(N)N)n3cc(C[C@@H](C)CC)nn3)CC2)n1 returned UBC13 polyUb 125* and Apaf-1 inh 78*.
Screening Cc1c(NC(=O)c2ccc(C(=O)Nc3c(C)n(C)n(-c4ccccc4)c3=O)cc2)c(=O)n(-c2ccccc2)n1C returned MEKK2 mut-MEK5 4, UBC13 polyUb -4, Apaf-1 inh 5, MEKK2 WT-MEK5 111 and MEKK3 PB1 HTS 110.
For CC1CC(C)CN(S(=O)(=O)c2ccc(C(=O)N(C)Cc3ccccc3)cc2)C1 (stereo not given) the results were UBC13 polyUb 9 and Apaf-1 inh 11.
`CC(C)[C@H](NS(=O)(=O)c1ccccc1F)C(=O)OCC(=O)Nc1cccc(S(N)(=O)=O)c1` gave UBC13 polyUb 2 and Apaf-1 inh -7.
`Clc1ccc2c(N/N=C/c3ccccc3Br)ccnc2c1` gave MEKK2 mut-MEK5 -2, UBC13 polyUb 5, Apaf-1 inh 1, MEKK2 WT-MEK5 85 and MEKK3 PB1 HTS 70*[inhibitor].
For CC[n+]1c(/C=C/C=C/N(C(C)=O)c2ccccc2)sc2cc(OC)ccc21 the results were MEKK2 mut-MEK5 15, MEKK2 WT-MEK5 11* and MEKK3 PB1 HTS 89.
For CCC1CCc2sc(C(=O)NCC(c3ccc(OC)cc3)N3CCCC3)cc2C1 (stereo not given) the results were UBC13 polyUb 9 and Apaf-1 inh 46*.
O=C(O)c1cccnc1Sc1ccccc1Cl was read as MEKK2 mut-MEK5 9, UBC13 polyUb 3, Apaf-1 inh -3, MEKK2 WT-MEK5 29* and MEKK3 PB1 HTS 97.
For CC(=O)Nc1ccc(S(=O)(=O)N(C)Cc2ccccc2)cc1 the results were MEKK2 mut-MEK5 -1, UBC13 polyUb -10, Apaf-1 inh 4, MEKK2 WT-MEK5 108 and MEKK3 PB1 HTS 104.
Screening CSc1ccccc1NC(=O)c1cc(S(=O)(=O)N(C)C)ccc1N1CCCC1 returned MEKK2 mut-MEK5 5, UBC13 polyUb 10, Apaf-1 inh 52*, MEKK2 WT-MEK5 107 and MEKK3 PB1 HTS 104.
For CCOC(=O)c1ccc(S(=O)(=O)N2CCC(N3CCCCC3)CC2)cc1 the results were MEKK2 mut-MEK5 4, UBC13 polyUb 47*, Apaf-1 inh -4, MEKK2 WT-MEK5 105 and MEKK3 PB1 HTS 103.
`Cc1nc(N2CCCCC2)c(C#N)c(C)c1[N+](=O)[O-]` gave MEKK2 mut-MEK5 -48, UBC13 polyUb -8, Apaf-1 inh 10, MEKK2 WT-MEK5 170* and MEKK3 PB1 HTS 89.
`CN(C)c1ccc(N2C(=NC(=O)COc3ccccc3)SC3CS(=O)(=O)CC32)cc1` (stereo not given) gave MEKK2 mut-MEK5 0, UBC13 polyUb -6, Apaf-1 inh 20, MEKK2 WT-MEK5 100 and MEKK3 PB1 HTS 99.
Screening CC1(/[N+]([O-])=C/c2ccccc2F)CCCCC1=O (stereo not given) returned MEKK2 mut-MEK5 -3, UBC13 polyUb -7, Apaf-1 inh 2, MEKK2 WT-MEK5 99 and MEKK3 PB1 HTS 108.
Screening C[C@]12C=CC(=O)C=C1CC[C@@H]1C2=CC[C@]2(C)[C@@H](C(=O)CN3CCN(c4cc(N5CCCC5)nc(N5CCCC5)n4)CC3)CC[C@@H]12 returned MEKK2 mut-MEK5 5, UBC13 polyUb -22, Apaf-1 inh 87*, MEKK2 WT-MEK5 117 and MEKK3 PB1 HTS 107.
COc1ccccc1C(=O)NC(=O)COC(=O)CNC(=O)c1ccccc1F was read as UBC13 polyUb -4 and Apaf-1 inh 11.
Screening N#C/C(C(=O)c1ccccc1)=C1/SC=C(N)N1c1ccccc1 returned MEKK2 mut-MEK5 -30, MEKK2 WT-MEK5 4.0*[inhibitor] and MEKK3 PB1 HTS 2.0*[inhibitor].
